ChEMBL document CHEMBL4828721, “Substituted dienes prepared from betulinic acid - Synthesis, cytotoxicity, mechanism of action, and pharmacological parameters” (Eur J Med Chem, 2021)
pIC50: −log10 of the molar value. Active and inactive are the calls of the source. The rule behind the calls is not given here.

Key:
CCRF-CEM [1] = assay: Induction of apoptosis in human CCRF-CEM cells assessed as activation of caspase 9 at 5 times IC50 measured after 24 hrs by western blot analysis; type: functional, cell-based
How it was run: (§1)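 Protein (15 µg/lane) was resolved by 10% SDS-PAGE and transferred to nitrocellulose. Blocked in 5% milk/TBST, then probed overnight at 4 °C with primary antibodies (1:1000) and HRP secondaries. Detected by ECL, with β-actin as loading control.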

CCRF-CEM [2] = assay: Induction of apoptosis in human CCRF-CEM cells assessed as dead cells at IC50 measured after 24 hrs by Annexin V-FITC/PI staining based flow cytometry analysis (Rvb= 0.3%); type: functional
How it was run: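 They were washed in ice-cold PBS and incubated with Annexin V-FITC plus PI for 20 min at room temperature in the dark. Cells were then pelleted and resuspended in binding buffer (10 mmol/L HEPES/NaOH pH 7.4, 140 mmol/L NaCl, 2.5 mmol/L CaCl2). Read on a FACSAria II, ≥10,000 cells per sample.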

CCRF-CEM [3] = assay: Cell cycle arrest in human CCRF-CEM cells assessed as accumulation of cells at S phase at 5 times IC50 measured after 24 hrs by propidium iodide staining based flow cytometry analysis (Rvb= 38.17%); type: functional
CCRF-CEM [4] = assay: Cell cycle arrest in human CCRF-CEM cells assessed as accumulation of cells at sub G1 phase at 5 times IC50 measured after 24 hrs by propidium iodide staining based flow cytometry analysis (Rvb= 2.77%); type: functional
HCT-116 = assay: Cytotoxicity against human HCT-116 cells assessed as reduction in cell viability measured after 72 hrs by MTS assay; type: functional, cell-based; conditions: HCT-116, 72 h
[5] = Cytotoxicity against paclitaxel resistant human K562-Tax cells assessed as reduction in cell viability measured after 72 hrs by MTS assay; type: functional, cell-based
CCRF-CEM [6] = assay: Cell cycle arrest in human CCRF-CEM cells assessed as accumulation of cells at G2/M phase at 5 times IC50 measured after 24 hrs by propidium iodide staining based flow cytometry analysis (Rvb= 21.62%); type: functional
CCRF-CEM [7] = assay: Inhibition of DNA synthesis in human CCRF-CEM cells at 5 times IC50 by BrdU incorporation assay (Rvb= 41.56%); type: functional; parameters: scale not given: the % may be the effect or the level left
[8] = Apparent permeability of the compound in dog MDCK-MDR1 cells assessed as recovery rate at pH 7.4 at 10 micromol/L measured after 1 hr by RF-MS analysis; type: ADME, cell-based, Canis lupus familiaris; conditions: MDCK-MDR1, pH 7.4, dose 10 µmol/L, read-out: Activity
CCRF-CEM [9] = assay: Induction of mitotic arrest in human CCRF-CEM cells assessed as phosphorylation of histone H3 at Ser10 at 5 times IC50 measured after 24 hrs by propidium iodide staining based flow cytometry analysis (Rvb= 1.72%); type: functional
CCRF-CEM [10] = assay: Cell cycle arrest in human CCRF-CEM cells assessed as accumulation of cells at sub G1 phase at IC50 measured after 24 hrs by propidium iodide staining based flow cytometry analysis (Rvb= 2.77%); type: functional
[11] = Microsomal stability in human liver microsomes assessed as parent compound remaining at 2 uM in the presence of NADPH measured after 60 mins by RF-MS analysis; type: ADME, Microsome; conditions: read-out: Stability
How it was run: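 Human liver microsomes incubated with compound in the presence of NADPH cofactor to assess phase I oxidation. Intrinsic clearance was derived from the decline of the parent compound.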

CCRF-CEM [12] = assay: Inhibition of RNA synthesis in human CCRF-CEM cells at IC50 by […] incorporation assay (Rvb= 36.54%); type: functional; parameters: scale not given: the % may be the effect or the level left
[13] = Apparent permeability of the compound in human Caco2 cells assessed as recovery rate at pH 7.4 at 10 micromol/L measured after 1 hr by RF-MS analysis; type: ADME, cell-based; conditions: Caco-2, pH 7.4, dose 10 µmol/L, read-out: Activity
CCRF-CEM [14] = assay: Induction of apoptosis in human CCRF-CEM cells assessed as activation of caspase 3 at 5 times IC50 measured after 24 hrs by western blot analysis; type: functional, cell-based; how it was run: as §1
CCRF-CEM [15] = assay: Inhibition of RNA synthesis in human CCRF-CEM cells at 5 times IC50 by […] incorporation assay (Rvb= 36.54%); type: functional; parameters: scale not given: the % may be the effect or the level left
CCRF-CEM [16] = assay: Cell cycle arrest in human CCRF-CEM cells assessed as accumulation of cells at S phase at IC50 measured after 24 hrs by propidium iodide staining based flow cytometry analysis (Rvb= 38.17%); type: functional
BJ = assay: Cytotoxicity against human BJ cells assessed as reduction in cell viability measured after 72 hrs by MTS assay; type: cell-based
CCRF-CEM [17] = assay: Induction of apoptosis in human CCRF-CEM cells assessed as late apoptotic cells at 5 times IC50 measured after 24 hrs by Annexin V-FITC/PI staining based flow cytometry analysis (Rvb= 1.4%); type: functional
CCRF-CEM [18] = assay: Induction of cell cycle arrest in human CCRF-CEM cells assessed as downregulation of cyclin D1 protein expression at 5 times IC50 measured after 24 hrs by western blot analysis; type: functional, cell-based; how it was run: as §1
CCRF-CEM [19] = assay: Inhibition of DNA synthesis in human CCRF-CEM cells at IC50 by BrdU incorporation assay (Rvb= 41.56%); type: functional; parameters: scale not given: the % may be the effect or the level left
[20] = Fraction bound in human plasma at 10 uM measured after 4 hrs by RF-MS based rapid equilibrium dialysis method
CCRF-CEM [21] = assay: Induction of apoptosis in human CCRF-CEM cells assessed as live cells at IC50 measured after 24 hrs by Annexin V-FITC/PI staining based flow cytometry analysis (Rvb= 96.7%); type: functional
CCRF-CEM [22] = assay: Induction of apoptosis in human CCRF-CEM cells assessed as induction of PARP cleavage at 5 times IC50 measured after 24 hrs by western blot analysis; type: functional, cell-based; how it was run: as §1
[23] = Stability in human plasma assessed as parent compound remaining at 2 uM incubated for 60 mins by RF-MS analysis; type: ADME, cell-free; conditions: read-out: Stability
CCRF-CEM [24] = assay: Induction of apoptosis in human CCRF-CEM cells assessed as early apoptotic cells at IC50 measured after 24 hrs by Annexin V-FITC/PI staining based flow cytometry analysis (Rvb= 1.6%); type: functional
CCRF-CEM [25] = assay: Induction of apoptosis in human CCRF-CEM cells assessed as early apoptotic cells at 5 times IC50 measured after 24 hrs by Annexin V-FITC/PI staining based flow cytometry analysis (Rvb= 1.6%); type: functional
[26] = Apparent permeability of the compound in human Caco2 cells at pH 7.4 at 10 micromol/L measured after 2 hrs by RF-MS analysis; type: ADME, cell-based; conditions: Caco-2, pH 7.4, dose 10 µmol/L
How it was run: (§2)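 Caco-2 and MDCK-MDR1 cells grown on polyester Transwell filters (0.4 and 1 µm pores) in DMEM pH 7.4 with 10% FBS; monolayer integrity checked by Lucifer Yellow rejection. Cells washed and pre-equilibrated 1 h in HBSS pH 7.4, then dosed with compound in HBSS pH 7.4. Incubation was 1 h for MDCK and 2 h for Caco-2. Samples lyophilized and quantified by RapidFire MS/MS with internal standard. Duplicates. Papp = (dQ/dt)/(C0·A).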

[27] = Apparent permeability of the compound in dog MDCK-MDR1 cells at pH 7.4 at 10 micromol/L measured after 1 hr by RF-MS analysis; type: ADME, cell-based, Canis lupus familiaris; conditions: MDCK-MDR1, pH 7.4, dose 10 µmol/L; how it was run: as §2

SMILES | Activity (CCRF-CEM [1]) | Activity (CCRF-CEM [2]) | Activity (CCRF-CEM [3]) | Activity (CCRF-CEM [4]) | pIC50 (HCT-116) | pIC50 [5] | Activity (CCRF-CEM [6]) | Activity (CCRF-CEM [7]) | recovery at 1 h, 10 µM [8] | Activity (CCRF-CEM [9]) | Activity (CCRF-CEM [10]) | remaining at 1 h, 2 µM [11] | Activity (CCRF-CEM [12]) | recovery at 1 h, 10 µM [13] | Activity (CCRF-CEM [14]) | Activity (CCRF-CEM [15]) | Activity (CCRF-CEM [16]) | pIC50 (BJ) | Activity (CCRF-CEM [17]) | Activity (CCRF-CEM [18]) | other results
C=C(/C=C/c1ccc([N+](=O)[O-])cc1)[C@@H]1CC[C@]2(C(=O)O)CC[C@]3(C)[C@H](CC[C@@H]4[C@@]5(C)CC[C@H](O)C(C)(C)[C@@H]5CC[C@]43C)[C@@H]12 | Active | 1.8% | 57.61% | 25.04% | 4.73 | 4.63 | 12.81% | 3.06% | 56.7% | 0.93% | 6.54% | 53.5% | 34.98% | 58.5% | Active | 4.07% | 28.44% | 4.61 | 9.6% | Active | Activity (CCRF-CEM [19]): 43.17%; PPB (% bound) at 4 h, 10 µM [20]: 68.1%; Activity (CCRF-CEM [21]): 90.9%; Activity (CCRF-CEM [22]): Active; remaining at 1 h, 2 µM [23]: 69.3%; Activity (CCRF-CEM [24]): 2.4%; Activity (CCRF-CEM [25]): 17.6%; Papp at 2 h, 10 µM [26]: 0.96 ×10⁻⁶ cm/s; Papp at 1 h, 10 µM [27]: 0.43 ×10⁻⁶ cm/s
C=C(/C=C/c1cccc(Cl)c1)[C@@H]1CC[C@]2(C(=O)O)CC[C@]3(C)[C@H](CC[C@@H]4[C@@]5(C)CC[C@H](O)C(C)(C)[C@@H]5CC[C@]43C)[C@@H]12 | Active | 1.4% | 37.93% | 9.13% | 4.79 | 4.59 | 12.28% | 0.4% | 104% | 1.52% | 5.66% | 81.5% | 18.97% | 42.1% | Active | 11.37% | 42.75% | < 4.30 | 4.7% | Active | Activity (CCRF-CEM [19]): 35.56%; PPB (% bound) at 4 h, 10 µM [20]: 79%; Activity (CCRF-CEM [21]): 91.9%; Activity (CCRF-CEM [22]): Active; remaining at 1 h, 2 µM [23]: 89.5%; Activity (CCRF-CEM [24]): 2.1%; Activity (CCRF-CEM [25]): 5.3%; Papp at 2 h, 10 µM [26]: 17.5 ×10⁻⁶ cm/s; Papp at 1 h, 10 µM [27]: 22.4 ×10⁻⁶ cm/s
